Source: PubChem BioAssay (several laboratories)
TAAR1 ag: human TAAR1 agonists, primary screen, Fluo-8 calcium fluorescence, CHO RD-HGA16 cells; 0.99% of 360,000 active; AID 624467, 2012; Trace amine-associated receptor 1 (Homo sapiens), Q96RJ0; vehicle wells 0%, saturating PEA agonist 100%; activation, % at 3 µM;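 active = activation above the mean activation of all test compounds in the run plus 3 SD, cut at about 38% in these data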
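System: CHO-derived RD-HGA16 cells with stable Gα16 and human TAAR1 / Times: 17-24 h plating, Fluo-8 75 min 37 °C, 30 min RT / Technique: calcium-sensitive Fluo-8 signal, excitation 470-495, emission 515-575 nm / Measure: % activation relative to PEA EC100 response / Benchmarks: DMSO and PEA EC100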
MC4R barr agon: MC4R agonists recruiting beta-arrestin, primary screen, cell-based, luminescence, agonist arm of biased-ligand search. activation, % at 8.9 µM. U2OS MC4R beta-arrestin complementation; percent of melanotan II response, DMSO zero. 0.98% of 360,000 active. Melanocortin receptor 4 (Homo sapiens), P32245. AID 540308, 2011;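 active = activation above a per-plate cutoff, the mean activation of sample wells on that plate plus 3 SD, cut at about 8% in these data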
HTR2A ag: mouse Htr2a agonists via beta-arrestin recruitment, primary screen, cell-based, luminescence. 5-hydroxytryptamine receptor 2A (Mus musculus), P35363. CHO-K1 mHTR2A beta-arrestin complementation; percent of 30 µM serotonin response. activation, % at 7.6 µM. 0.66% of 360,000 active. AID 624169, 2012;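 active = activation above a run cutoff, the mean activation of all tested compounds plus 3 SD, cut at about 14% in these data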
MC4R antag cAMP: MC4R antagonists of cAMP signaling, primary screen, cell-based, TR-FRET, antagonist arm of biased-ligand search. AID 540295, 2011. inhibition, % at 6.5 µM. 0.48% of 360,000 active. MC4R-expressing cells, MTII-stimulated cAMP, LANCE TR-FRET;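 active = inhibition above its plate's cutoff, the mean of tested wells on that plate plus 3 SD, cut at about 29% in these data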
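System: U2OS cells stably expressing human melanocortin 4 receptor (MC4R). Reagent: Melanotan II challenge after compound preincubation. Doses: 6.5 µM. Times: 30-min compound, 1-h challenge, 1-h detection, room temperature. Measured by: TR-FRET with Eu-cAMP and labeled anti-cAMP, 671 nm. Replicates: singlicate.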
TAAR1 antagonist: human TAAR1 antagonists, primary screen, Fluo-8 calcium fluorescence, CHO RD-HGA16 cells. Trace amine-associated receptor 1 (Homo sapiens), Q96RJ0. antagonist. inhibition, % at 3 µM. 1.5% of 360,000 active;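 active = inhibition above a per-plate cutoff, the mean inhibition of test compounds on that plate plus 3 SD, cut at about 49% in these data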
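Test system: RD-HGA16 CHO cells with stable hTAAR1 and Gα16 / Probe or stimulus: EC80 β-phenethylamine stimulus / Times: seeding 17-24 h prior, 75-min 37 °C, 30-min RT dye loading / Detection: Fluo-8 calcium-sensitive fluorescence / Read-out basis: % inhibition scaled between DMSO and EC80 PEA controls / Repeats: singlicate, one well per test compound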
Beta2AR agonist: beta2AR agonists driving receptor internalization, primary screen, cell-based, FAP fluorogen, flow cytometry. Beta-2 adrenergic receptor (Homo sapiens), P07550. Am2.2-beta2AR cells. response, % (no concentration beside the values). 0.43% of 340,000 active;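 active = response above a set limit, near 3 SD of response in nonfluorescent compounds, cut at about 42% in these data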
Target sequence (P07550 whole entry, looked up): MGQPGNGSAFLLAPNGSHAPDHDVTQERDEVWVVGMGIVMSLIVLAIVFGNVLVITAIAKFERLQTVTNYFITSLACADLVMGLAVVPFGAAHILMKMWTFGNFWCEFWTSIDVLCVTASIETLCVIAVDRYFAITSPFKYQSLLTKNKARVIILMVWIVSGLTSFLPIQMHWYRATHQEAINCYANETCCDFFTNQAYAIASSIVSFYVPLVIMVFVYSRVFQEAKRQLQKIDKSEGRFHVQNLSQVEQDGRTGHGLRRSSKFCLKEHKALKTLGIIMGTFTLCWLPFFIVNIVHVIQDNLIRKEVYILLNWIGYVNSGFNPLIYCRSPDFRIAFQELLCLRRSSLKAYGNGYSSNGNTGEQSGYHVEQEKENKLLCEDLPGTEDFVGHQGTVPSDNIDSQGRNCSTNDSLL
MC4R barr ag: MC4R beta-arrestin agonists, retest, confirmation, cell-based, luminescence, U2OS | shares compounds with MC4R barr agon | U2OS MC4R beta-arrestin recruitment; scaled DMSO 0%, Melanotan II 100% | activation, % at 8.9 µM | 31% of 2,400 active | AID 602192, 2012;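 active = mean activation across replicates above the hit cutoff set in the earlier primary screen, cut at about 8% in these data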
MOR DOR agonist: agonists of MOR-DOR heterodimerization, counter-screen for MC4R biased agonist project, cell-based, luminescence; 5.8% of 2,400 active; U2OS PathHunter beta-arrestin, beta-gal luminescence; percent of deltorphin B response, DMSO zero; AID 602194, 2012; shares compounds with MC4R barr agon; activation, % at 9.2 µM;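 active = mean activation across replicates exceeds the hit threshold derived in the earlier primary screen, cut at about 18% in these data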
Hits are given with their value. Most compounds without a hit are left out; they make up all but 4.3% or so of the library.

Screening Fc1ccc(NC(=S)Nc2cc(-c3ccccc3)[nH]n2)cc1Cl returned TAAR1 ag inactive, MC4R barr agon inactive, HTR2A ag inactive, MC4R antag cAMP inactive, TAAR1 antagonist inactive and Beta2AR agonist inactive.
`COc1cc(C2CC(=O)Oc3ccc(C(C)(C)C)cc32)cc(OC)c1OC` (centres undefined) gave TAAR1 ag inactive, MC4R barr agon inactive, HTR2A ag inactive, MC4R antag cAMP inactive, TAAR1 antagonist inactive and Beta2AR agonist inactive.
`CCCn1c(SCC(=O)N2N=C3/C(=C/c4ccc(OC)cc4)CCCC3C2c2ccc(OC)cc2)n[nH]c1=O` (centres undefined) gave TAAR1 ag 49, MC4R barr agon 13, HTR2A ag inactive, MC4R antag cAMP inactive, TAAR1 antagonist 50, Beta2AR agonist inactive, MC4R barr ag 14 and MOR DOR agonist inactive.
COc1ccc(C2=NN(C(=O)c3cccs3)C(c3ccccc3O)C2)cc1 (centres undefined) was read as TAAR1 ag inactive, MC4R barr agon 13, HTR2A ag inactive, MC4R antag cAMP inactive, TAAR1 antagonist inactive, Beta2AR agonist inactive, MC4R barr ag 16 and MOR DOR agonist inactive.
Cc1cc(F)cc(-c2cc(C(=O)NCc3ccc(C(F)(F)F)cc3)[nH]n2)c1 was read as TAAR1 ag inactive, MC4R barr agon 14, HTR2A ag inactive, MC4R antag cAMP inactive, TAAR1 antagonist inactive, MC4R barr ag inactive and MOR DOR agonist inactive.
CCn1nc(NC(=O)c2cccnc2)c2cc3cccc(C)c3nc21 was read as TAAR1 ag inactive, MC4R barr agon 17.4, HTR2A ag inactive, MC4R antag cAMP inactive, TAAR1 antagonist inactive, Beta2AR agonist inactive, MC4R barr ag inactive and MOR DOR agonist inactive.
For C=CCn1c(SCc2c(C)noc2C)nc2ccccc2c1=O the results were TAAR1 ag inactive, MC4R barr agon inactive, HTR2A ag inactive, MC4R antag cAMP inactive, TAAR1 antagonist inactive and Beta2AR agonist inactive.
Screening COc1ccc(Nc2nc(-c3cc4cccc(OC)c4oc3=O)cs2)cc1 returned TAAR1 ag inactive, MC4R barr agon 20, HTR2A ag inactive, MC4R antag cAMP inactive, TAAR1 antagonist inactive, Beta2AR agonist inactive, MC4R barr ag inactive and MOR DOR agonist inactive.
`O=C1c2ccccc2NC(c2cccc(O)c2)N1NS(=O)(=O)c1ccccc1` (centres undefined) gave TAAR1 ag inactive, MC4R barr agon inactive, HTR2A ag inactive, MC4R antag cAMP inactive, TAAR1 antagonist inactive and Beta2AR agonist inactive.
Screening CN(Cc1ccccc1)C(=O)c1cccc(NC(=O)Cc2ccc(NC(=O)C3CCCN(S(=O)(=O)c4cccc([N+](=O)[O-])c4)C3)cc2)c1 (centres undefined) returned TAAR1 ag inactive and TAAR1 antagonist inactive.
`COC(=O)c1ccc(C(=O)Nc2nc3cc(N)c(C)cc3s2)cc1` gave TAAR1 ag inactive, MC4R barr agon 11, HTR2A ag inactive, MC4R antag cAMP inactive, TAAR1 antagonist inactive, Beta2AR agonist inactive, MC4R barr ag inactive and MOR DOR agonist inactive.
For CCc1ccc(NC(=O)C(=O)NCCOc2ccccc2Cl)cc1 the results were TAAR1 ag inactive, MC4R barr agon 20.9, HTR2A ag inactive, MC4R antag cAMP inactive, TAAR1 antagonist inactive, Beta2AR agonist inactive, MC4R barr ag inactive and MOR DOR agonist inactive.
